As usually defined, the inhibition is the drop in the measured response relative to a control, in per cent. The term IC50 denotes the concentration at which inhibition is half-maximal. Higher therefore signals weaker potency in that assay.

Calls of active or inactive are those of the source. The calls are words filed in the database; no cut-off is given here.

In test [1] the target is Hepatocyte growth factor receptor (Homo sapiens) (UniProt P08581). Kind of test: Inhibition of MET at 10 uM.
The target in test [2] is Insulin-like growth factor 1 receptor (Homo sapiens) (UniProt P08069). Kind of test: Inhibition of IGF1R at 10 uM.
Test [3] deals with Vascular endothelial growth factor receptor 2 (Homo sapiens) (UniProt P35968). In words: Inhibition of VEGFR2 at 10 uM.
In test [4] the target is BDNF/NT-3 growth factors receptor (Homo sapiens) (UniProt Q16620). In words: Inhibition of TRKB at 10 uM.
The target of test [5] is Aurora kinase B (Homo sapiens) (UniProt Q96GD4). Kind of test: Inhibition of AuroraB at 10 uM.
The target in test [6] is Serine/threonine-protein kinase N1 (Homo sapiens) (UniProt Q16512). In words: Inhibition of PRK1 at 10 uM.
For test [7], the target named is Proto-oncogene tyrosine-protein kinase Src (Homo sapiens) (UniProt P12931). In words: Inhibition of SRC at 10 uM.
Test [8] addresses T1, Mitogen-activated protein kinase 14 (Homo sapiens, UniProt Q16539). In words: Inhibition of p38alpha at 10 uM by immunosorbent based kinase assay.
Test [9] deals with Casein kinase II subunit alpha (Homo sapiens) (UniProt P68400). In words: Inhibition of CK2alpha1 at 10 uM.
For test [10], the target named is Serine/threonine-protein kinase PLK1 (Homo sapiens) (UniProt P53350). Kind of test: Inhibition of PLK1 at 10 uM.
Test [11] deals with Insulin receptor (Homo sapiens) (UniProt P06213). Kind of test: Inhibition of INSR at 10 uM.
Test [12] deals with RAC-alpha serine/threonine-protein kinase (Homo sapiens) (UniProt P31749). Kind of test: Inhibition of AKT1 at 10 uM.
In test [13] the target is T2, NUAK family SNF1-like kinase 1 (Homo sapiens) (UniProt O60285).
T2 sequence (whole entry): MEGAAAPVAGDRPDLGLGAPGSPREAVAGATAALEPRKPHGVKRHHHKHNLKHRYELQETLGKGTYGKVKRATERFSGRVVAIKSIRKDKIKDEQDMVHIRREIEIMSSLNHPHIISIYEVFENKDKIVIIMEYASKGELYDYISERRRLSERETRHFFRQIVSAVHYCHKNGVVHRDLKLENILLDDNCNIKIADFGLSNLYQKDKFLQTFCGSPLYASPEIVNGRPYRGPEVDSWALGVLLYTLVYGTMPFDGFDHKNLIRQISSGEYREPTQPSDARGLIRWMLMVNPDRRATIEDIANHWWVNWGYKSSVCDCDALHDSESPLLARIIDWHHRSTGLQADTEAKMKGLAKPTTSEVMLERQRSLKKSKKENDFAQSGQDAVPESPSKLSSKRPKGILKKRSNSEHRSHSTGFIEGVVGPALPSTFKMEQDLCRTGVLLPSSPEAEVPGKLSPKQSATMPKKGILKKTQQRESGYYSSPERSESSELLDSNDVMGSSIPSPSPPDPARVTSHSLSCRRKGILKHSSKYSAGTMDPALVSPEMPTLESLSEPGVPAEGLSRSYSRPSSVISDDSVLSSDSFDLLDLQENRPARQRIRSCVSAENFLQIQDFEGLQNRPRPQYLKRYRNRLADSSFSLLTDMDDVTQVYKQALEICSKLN
In words: Inhibition of ARK5 at 10 uM.

Test [14] has as its system Serine/threonine-protein kinase B-raf (Homo sapiens), P15056 [V600E]. Kind of test: Inhibition of BRAF V600E mutant at 10 uM.
The target in test [15] is Tyrosine-protein kinase receptor UFO (Homo sapiens) (UniProt P30530). Kind of test: Inhibition of AXL at 10 uM.
The target in test [16] is Focal adhesion kinase 1 (Homo sapiens) (UniProt Q05397). In words: Inhibition of FAK at 10 uM.
Test [17] deals with T3, Serine/threonine-protein kinase PLK4 (Homo sapiens) (UniProt O00444).
T3 sequence (whole entry): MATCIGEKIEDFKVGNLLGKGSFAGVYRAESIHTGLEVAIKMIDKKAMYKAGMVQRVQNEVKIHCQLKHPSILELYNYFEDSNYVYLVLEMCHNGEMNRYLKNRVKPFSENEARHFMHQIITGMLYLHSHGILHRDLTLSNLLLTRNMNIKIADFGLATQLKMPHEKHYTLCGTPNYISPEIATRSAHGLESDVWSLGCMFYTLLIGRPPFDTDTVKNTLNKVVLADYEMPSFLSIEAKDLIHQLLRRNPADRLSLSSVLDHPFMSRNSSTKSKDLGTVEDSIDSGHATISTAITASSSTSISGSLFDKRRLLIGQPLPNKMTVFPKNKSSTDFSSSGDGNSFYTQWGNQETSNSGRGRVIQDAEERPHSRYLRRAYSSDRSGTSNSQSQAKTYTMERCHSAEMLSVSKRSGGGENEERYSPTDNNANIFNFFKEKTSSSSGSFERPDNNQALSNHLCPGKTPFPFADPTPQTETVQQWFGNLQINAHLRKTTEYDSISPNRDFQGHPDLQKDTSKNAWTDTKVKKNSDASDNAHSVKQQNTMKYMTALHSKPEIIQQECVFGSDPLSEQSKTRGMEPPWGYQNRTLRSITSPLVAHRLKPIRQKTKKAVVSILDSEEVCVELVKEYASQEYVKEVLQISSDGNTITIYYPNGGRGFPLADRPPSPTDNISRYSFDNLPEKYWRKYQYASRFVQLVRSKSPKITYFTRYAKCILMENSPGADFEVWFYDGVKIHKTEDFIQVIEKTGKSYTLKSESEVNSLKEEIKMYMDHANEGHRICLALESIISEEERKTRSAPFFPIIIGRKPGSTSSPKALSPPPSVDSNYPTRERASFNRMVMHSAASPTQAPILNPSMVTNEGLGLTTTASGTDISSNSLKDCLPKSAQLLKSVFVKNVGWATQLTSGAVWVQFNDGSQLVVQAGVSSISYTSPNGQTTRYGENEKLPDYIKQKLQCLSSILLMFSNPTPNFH
Kind of test: Inhibition of SAK at 10 uM.

Test [18] addresses T1, Mitogen-activated protein kinase 14. In words: Inhibition of p38alpha by immunosorbent based kinase assay.
Test [19] has the same target. In words: Inhibition of p38alpha-dependent TNFalpha production in human whole blood at 100 uM. In outline: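 Freshly drawn human whole blood, used diluted so that serum albumin and other plasma proteins are present; inhibition of TNF-α release from the blood's immune cells measured.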
Test [20] has the same target. In words: Inhibition of p38alpha-dependent TNFalpha production in human whole blood.

Insulin-like growth factor 1 receptor (Homo sapiens), sequence (P08069 31-736 limits assumed): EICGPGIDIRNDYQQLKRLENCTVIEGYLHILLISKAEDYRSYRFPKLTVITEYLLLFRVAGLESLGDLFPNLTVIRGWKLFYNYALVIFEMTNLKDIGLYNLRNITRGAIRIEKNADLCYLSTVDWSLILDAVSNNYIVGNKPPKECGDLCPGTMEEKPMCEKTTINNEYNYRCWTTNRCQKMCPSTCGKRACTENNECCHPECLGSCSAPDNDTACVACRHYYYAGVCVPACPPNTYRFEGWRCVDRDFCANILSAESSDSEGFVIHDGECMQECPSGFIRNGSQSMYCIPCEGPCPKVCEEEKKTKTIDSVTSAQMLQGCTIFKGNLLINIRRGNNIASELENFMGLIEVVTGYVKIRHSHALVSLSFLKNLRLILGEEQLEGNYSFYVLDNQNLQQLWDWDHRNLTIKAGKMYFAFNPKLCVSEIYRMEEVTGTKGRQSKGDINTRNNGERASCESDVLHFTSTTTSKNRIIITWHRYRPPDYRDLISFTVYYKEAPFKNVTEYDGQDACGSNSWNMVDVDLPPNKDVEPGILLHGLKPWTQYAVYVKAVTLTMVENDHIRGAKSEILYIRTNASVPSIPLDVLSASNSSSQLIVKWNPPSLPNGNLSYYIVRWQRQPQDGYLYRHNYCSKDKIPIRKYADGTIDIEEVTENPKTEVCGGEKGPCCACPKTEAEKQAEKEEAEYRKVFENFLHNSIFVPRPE
Insulin-like growth factor 1 receptor (Homo sapiens), sequence (P08069 741-1367 limits assumed): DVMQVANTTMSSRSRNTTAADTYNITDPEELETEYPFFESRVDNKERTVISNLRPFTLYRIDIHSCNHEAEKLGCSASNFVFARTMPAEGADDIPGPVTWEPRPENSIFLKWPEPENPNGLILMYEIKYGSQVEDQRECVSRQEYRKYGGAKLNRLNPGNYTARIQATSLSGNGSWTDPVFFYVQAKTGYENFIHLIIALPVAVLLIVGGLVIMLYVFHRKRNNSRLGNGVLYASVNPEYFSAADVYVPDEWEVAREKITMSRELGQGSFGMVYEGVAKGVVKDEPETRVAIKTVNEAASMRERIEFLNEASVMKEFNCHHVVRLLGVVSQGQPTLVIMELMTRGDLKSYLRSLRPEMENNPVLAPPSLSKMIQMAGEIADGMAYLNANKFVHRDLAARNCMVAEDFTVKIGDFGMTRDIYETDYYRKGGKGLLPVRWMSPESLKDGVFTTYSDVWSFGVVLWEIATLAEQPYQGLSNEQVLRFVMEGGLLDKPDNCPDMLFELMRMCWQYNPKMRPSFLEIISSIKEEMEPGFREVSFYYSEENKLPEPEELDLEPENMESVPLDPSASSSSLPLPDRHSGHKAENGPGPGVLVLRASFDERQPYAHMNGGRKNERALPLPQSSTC
Focal adhesion kinase 1 (Homo sapiens), sequence (Q05397 2-1052 limits assumed): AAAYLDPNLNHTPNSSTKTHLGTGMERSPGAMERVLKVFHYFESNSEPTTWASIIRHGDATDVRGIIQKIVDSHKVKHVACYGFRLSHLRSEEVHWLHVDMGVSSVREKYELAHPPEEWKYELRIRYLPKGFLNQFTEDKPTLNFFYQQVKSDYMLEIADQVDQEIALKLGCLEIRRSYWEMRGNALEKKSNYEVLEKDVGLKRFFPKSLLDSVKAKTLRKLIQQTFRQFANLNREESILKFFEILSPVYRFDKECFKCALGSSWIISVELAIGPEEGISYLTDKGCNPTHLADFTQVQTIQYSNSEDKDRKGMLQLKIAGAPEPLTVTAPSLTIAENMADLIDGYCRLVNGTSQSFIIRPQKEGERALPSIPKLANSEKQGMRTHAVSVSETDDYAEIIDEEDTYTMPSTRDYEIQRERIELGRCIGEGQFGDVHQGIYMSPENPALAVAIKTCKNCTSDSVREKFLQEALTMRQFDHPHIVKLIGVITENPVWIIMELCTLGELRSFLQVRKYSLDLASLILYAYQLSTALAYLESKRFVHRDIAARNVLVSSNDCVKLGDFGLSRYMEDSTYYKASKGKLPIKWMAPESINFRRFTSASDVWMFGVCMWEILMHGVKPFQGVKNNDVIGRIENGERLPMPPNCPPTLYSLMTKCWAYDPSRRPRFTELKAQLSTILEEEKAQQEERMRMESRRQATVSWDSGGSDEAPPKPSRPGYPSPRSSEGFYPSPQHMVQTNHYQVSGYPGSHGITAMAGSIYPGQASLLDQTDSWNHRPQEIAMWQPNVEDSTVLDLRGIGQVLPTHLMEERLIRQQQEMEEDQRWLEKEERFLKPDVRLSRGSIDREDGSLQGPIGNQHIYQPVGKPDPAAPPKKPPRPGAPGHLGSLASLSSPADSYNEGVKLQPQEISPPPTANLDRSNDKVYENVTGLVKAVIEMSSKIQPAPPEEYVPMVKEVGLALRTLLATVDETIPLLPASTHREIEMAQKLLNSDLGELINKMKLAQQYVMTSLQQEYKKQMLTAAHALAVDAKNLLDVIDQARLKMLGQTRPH
Proto-oncogene tyrosine-protein kinase Src (Homo sapiens), sequence (P12931 2-536 limits assumed): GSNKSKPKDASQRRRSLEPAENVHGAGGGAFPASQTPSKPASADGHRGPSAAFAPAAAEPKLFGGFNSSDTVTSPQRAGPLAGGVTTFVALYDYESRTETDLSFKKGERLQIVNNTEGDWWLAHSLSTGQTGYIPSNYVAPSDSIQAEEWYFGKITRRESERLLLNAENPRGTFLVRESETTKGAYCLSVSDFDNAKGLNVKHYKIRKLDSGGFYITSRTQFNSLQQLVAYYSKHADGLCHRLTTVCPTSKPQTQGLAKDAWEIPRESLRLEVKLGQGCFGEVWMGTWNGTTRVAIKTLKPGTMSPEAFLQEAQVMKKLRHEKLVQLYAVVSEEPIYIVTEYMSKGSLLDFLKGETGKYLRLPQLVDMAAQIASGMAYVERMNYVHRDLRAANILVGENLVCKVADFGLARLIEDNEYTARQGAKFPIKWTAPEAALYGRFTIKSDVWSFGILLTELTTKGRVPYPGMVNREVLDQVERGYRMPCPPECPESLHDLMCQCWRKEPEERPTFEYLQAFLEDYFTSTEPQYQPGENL
Casein kinase II subunit alpha (Homo sapiens), sequence (P68400 whole entry, looked up): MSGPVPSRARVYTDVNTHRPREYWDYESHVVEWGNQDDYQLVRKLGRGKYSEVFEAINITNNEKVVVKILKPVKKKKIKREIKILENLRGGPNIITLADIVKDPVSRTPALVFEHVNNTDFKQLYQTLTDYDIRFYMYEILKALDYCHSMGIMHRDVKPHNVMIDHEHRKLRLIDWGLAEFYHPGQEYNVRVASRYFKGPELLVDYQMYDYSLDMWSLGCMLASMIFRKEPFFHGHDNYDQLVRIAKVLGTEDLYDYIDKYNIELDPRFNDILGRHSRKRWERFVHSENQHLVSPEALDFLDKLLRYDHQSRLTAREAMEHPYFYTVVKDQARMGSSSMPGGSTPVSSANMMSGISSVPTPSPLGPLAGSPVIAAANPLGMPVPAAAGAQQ
BDNF/NT-3 growth factors receptor (Homo sapiens), sequence (Q16620 32-822 limits assumed): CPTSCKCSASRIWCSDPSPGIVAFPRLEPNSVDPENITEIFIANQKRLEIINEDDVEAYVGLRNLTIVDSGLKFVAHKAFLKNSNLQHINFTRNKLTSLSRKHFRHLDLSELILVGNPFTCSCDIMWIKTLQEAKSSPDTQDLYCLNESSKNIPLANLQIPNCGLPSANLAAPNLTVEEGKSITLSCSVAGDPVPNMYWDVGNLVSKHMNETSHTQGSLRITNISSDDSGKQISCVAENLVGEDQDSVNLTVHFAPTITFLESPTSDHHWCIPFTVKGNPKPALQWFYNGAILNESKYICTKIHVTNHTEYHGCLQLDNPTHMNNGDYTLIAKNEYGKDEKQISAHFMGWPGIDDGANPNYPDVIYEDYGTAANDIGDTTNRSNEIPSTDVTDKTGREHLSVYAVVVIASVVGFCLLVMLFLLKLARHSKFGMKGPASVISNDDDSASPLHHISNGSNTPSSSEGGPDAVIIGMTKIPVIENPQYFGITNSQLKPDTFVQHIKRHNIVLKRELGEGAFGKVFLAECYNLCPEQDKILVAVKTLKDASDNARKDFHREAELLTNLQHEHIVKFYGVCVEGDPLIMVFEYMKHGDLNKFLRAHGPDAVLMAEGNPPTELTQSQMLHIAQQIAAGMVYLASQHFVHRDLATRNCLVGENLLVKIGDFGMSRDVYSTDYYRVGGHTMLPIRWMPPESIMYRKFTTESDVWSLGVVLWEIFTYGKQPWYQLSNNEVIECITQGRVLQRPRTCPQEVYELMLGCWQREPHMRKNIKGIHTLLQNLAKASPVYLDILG
Tyrosine-protein kinase receptor UFO (Homo sapiens), sequence (P30530 whole entry): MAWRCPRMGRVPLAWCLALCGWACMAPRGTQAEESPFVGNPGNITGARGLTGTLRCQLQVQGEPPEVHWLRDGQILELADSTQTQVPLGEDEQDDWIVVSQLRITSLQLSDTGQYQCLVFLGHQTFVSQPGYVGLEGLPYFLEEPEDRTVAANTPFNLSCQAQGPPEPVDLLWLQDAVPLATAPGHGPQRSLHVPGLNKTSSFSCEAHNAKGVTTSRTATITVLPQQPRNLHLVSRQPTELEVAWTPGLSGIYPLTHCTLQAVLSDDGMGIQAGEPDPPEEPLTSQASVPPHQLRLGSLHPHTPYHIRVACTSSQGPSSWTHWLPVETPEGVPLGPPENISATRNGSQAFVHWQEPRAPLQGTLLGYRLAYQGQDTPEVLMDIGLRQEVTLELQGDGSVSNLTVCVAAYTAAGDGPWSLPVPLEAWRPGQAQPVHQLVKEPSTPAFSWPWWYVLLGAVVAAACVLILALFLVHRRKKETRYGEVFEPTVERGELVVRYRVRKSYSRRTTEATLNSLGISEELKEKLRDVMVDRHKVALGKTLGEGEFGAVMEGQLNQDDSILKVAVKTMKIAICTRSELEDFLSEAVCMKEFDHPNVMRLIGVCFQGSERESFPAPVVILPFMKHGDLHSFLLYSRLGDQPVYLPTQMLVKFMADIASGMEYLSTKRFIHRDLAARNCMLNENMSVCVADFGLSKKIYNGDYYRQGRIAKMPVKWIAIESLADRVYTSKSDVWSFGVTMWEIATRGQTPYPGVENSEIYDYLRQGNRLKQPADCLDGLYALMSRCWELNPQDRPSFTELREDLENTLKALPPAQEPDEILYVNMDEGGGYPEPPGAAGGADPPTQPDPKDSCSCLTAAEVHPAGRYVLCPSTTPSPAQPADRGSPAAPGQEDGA

`COc1ccc2ccc3cc(Nc4ccc(F)cc4F)ccc3c(=O)c2c1`: the inhibition result in test [1], in test [2], in test [3], in test [4], in test [5] and in [6] was “inactive” each time. In addition, the inhibition result in test [7], in test [9], in test [10], in test [11], in test [12] and in [13] was “inactive” each time. The inhibition result in [14], in test [15], in test [16] and in test [17] was “inactive” each time. This compound also displayed an inhibition in [8] of 21%.

As to `COc1ccc2c(c1)C(=O)c1ccc(-c3ccccc3)cc1CC2`, the inhibition entry in test [1], in [2], in test [3], in test [4], in test [5] and in test [6] was “inactive” in each case. For the same compound, the inhibition result in test [7], in [9], in test [10], in [11], in test [12] and in test [13] was “inactive” throughout. Also, the inhibition result in test [14], in [15], in test [16] and in test [17] was “inactive” in each case. The same compound had an inhibition in [8] of 32%.

Compound `CC1(C)OC[C@H](COc2cccc3c2CCc2cc(Nc4ccc(F)cc4F)ccc2C3=O)O1` came in with an IC50 in test [18] of 440 nM. The inhibition result in [1], in test [2], in test [3], in test [4], in test [5] and in [6] was “inactive” in each case. For the same compound, the inhibition result in [7], in test [9], in test [10], in test [11], in [12] and in test [13] was “inactive” throughout. Besides, the inhibition result in [14], in test [15], in test [16] and in test [17] was “inactive” throughout. In test [19], this compound registered an inhibition of 40%.

For the compound `CC1(C)OC[C@H](COc2ccc3c(c2)CCc2cc(Nc4ccc(F)cc4F)ccc2C3=O)O1`, the IC50 in test [18] is 20 nM; in test [20], 170000 nM. Moreover, the inhibition result in test [1], in [2], in test [3], in test [4], in [5] and in test [6] was “inactive” in each case. Besides, the inhibition entry in test [7], in [9], in test [10], in test [11], in test [12] and in test [13] was “inactive” in each case. Besides, the inhibition entry in test [14], in test [15], in test [16] and in test [17] was “inactive” throughout.

For `O=C1c2ccc(Nc3ccc(F)cc3F)cc2CCc2ccc(OCCO)cc21`, the IC50 in [18] turned out to be 10 nM; in [20], 480 nM. Also, the inhibition entry in test [1], in [2], in [3], in test [4], in test [5] and in [6] was “inactive” throughout. For the same compound, the inhibition entry in [7], in test [9], in test [10], in test [11], in test [12] and in test [13] was “inactive” each time. Moreover, the inhibition entry in test [14], in test [15], in test [16] and in [17] was “inactive” each time.

As for `O=C1c2ccc(Nc3ccc(F)cc3F)cc2CCc2cc(OC[C@@H](O)CO)ccc21`, the IC50 in [18] stood at 5 nM; in test [20], 5200 nM. In addition, the inhibition entry in [1], in test [2], in [3], in [4], in test [5] and in [6] was “inactive” each time. Moreover, the inhibition result in [7], in [9], in test [10], in [11], in test [12] and in [13] was “inactive” in each case. For the same compound, the inhibition result in [14], in test [15], in test [16] and in [17] was “inactive” each time.

The values are drawn from ChEMBL document CHEMBL2150974 (J Med Chem, 2012).
